Experimental data as given in ChEMBL document CHEMBL1125255, “Romazarit: a potential disease-modifying antirheumatic drug” (J Med Chem, 1991).
Calls of active or inactive are those of the source. The calls are words filed in the database; no cut-off is given here.

Legend:
Rattus norvegicus [1] = test: Radiographic change was judged in the area of the talus joint, using an arbitrary scoring system upon termination of the test (14 days dosing of 60 mg/kg)in a model of type II collagen arthritis in the rat.; format: functional; conditions: 336 h
Procedure, shortened: (§1)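 Type II collagen arthritis rats, eight per group, oral sodium salts daily from grouping (day 1). Hind limbs X-rayed post mortem. Tibia/talus and tarsus damage scored 0–3 per foot by two observers and averaged; left and right summed (max 6). Compared with arthritic controls by Mann–Whitney U test.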

Rattus norvegicus [2] = test: Radiographic change was judged in the area of the talus joint, using an arbitrary scoring system upon termination of the test (14 days dosing of 40 mg/kg)in a model of type II collagen arthritis in the rat.; format: functional; conditions: 336 h; procedure, shortened: as §1
[3] = Partition coefficient (logP); format: physicochemical; conditions: octanol/water
Procedure, shortened: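 Compound dissolved in disodium hydrogen phosphate/citric acid buffer pH 7.4 and partitioned against equal volume octan-1-ol. Buffer-phase UV absorbance read before and after partitioning near λmax. P′ from the octanol:buffer absorbance ratio.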

Rattus norvegicus [4] = test: Radiographic change was judged in the area of the talus joint, using an arbitrary scoring system upon termination of the test (14 days dosing of 20 mg/kg)in a model of type II collagen arthritis in the rat.; format: functional; conditions: 336 h; procedure, shortened: as §1
Cyclooxygenase = target: T1, Cyclooxygenase (Rattus norvegicus, UniProt P35355+Q63921); test: Inhibition of prostaglandin synthetase in rat renal medulla; format: functional, tissue-based
T1 sequence (P35355 whole entry): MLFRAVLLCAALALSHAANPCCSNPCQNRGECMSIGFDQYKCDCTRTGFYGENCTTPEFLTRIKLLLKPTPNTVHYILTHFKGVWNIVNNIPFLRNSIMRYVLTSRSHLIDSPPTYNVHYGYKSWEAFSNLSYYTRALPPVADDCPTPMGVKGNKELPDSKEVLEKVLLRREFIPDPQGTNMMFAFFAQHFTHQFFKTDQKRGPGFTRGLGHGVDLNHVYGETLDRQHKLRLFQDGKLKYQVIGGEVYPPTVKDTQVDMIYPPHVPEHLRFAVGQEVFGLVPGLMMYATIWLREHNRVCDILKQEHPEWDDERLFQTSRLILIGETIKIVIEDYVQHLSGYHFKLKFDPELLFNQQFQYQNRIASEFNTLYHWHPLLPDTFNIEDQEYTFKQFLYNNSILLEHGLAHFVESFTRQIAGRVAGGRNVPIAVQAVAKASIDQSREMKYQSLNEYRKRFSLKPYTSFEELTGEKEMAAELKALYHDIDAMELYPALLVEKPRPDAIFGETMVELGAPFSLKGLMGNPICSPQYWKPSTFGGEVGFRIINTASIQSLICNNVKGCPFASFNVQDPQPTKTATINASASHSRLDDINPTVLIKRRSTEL
T1 sequence (Q63921 whole entry): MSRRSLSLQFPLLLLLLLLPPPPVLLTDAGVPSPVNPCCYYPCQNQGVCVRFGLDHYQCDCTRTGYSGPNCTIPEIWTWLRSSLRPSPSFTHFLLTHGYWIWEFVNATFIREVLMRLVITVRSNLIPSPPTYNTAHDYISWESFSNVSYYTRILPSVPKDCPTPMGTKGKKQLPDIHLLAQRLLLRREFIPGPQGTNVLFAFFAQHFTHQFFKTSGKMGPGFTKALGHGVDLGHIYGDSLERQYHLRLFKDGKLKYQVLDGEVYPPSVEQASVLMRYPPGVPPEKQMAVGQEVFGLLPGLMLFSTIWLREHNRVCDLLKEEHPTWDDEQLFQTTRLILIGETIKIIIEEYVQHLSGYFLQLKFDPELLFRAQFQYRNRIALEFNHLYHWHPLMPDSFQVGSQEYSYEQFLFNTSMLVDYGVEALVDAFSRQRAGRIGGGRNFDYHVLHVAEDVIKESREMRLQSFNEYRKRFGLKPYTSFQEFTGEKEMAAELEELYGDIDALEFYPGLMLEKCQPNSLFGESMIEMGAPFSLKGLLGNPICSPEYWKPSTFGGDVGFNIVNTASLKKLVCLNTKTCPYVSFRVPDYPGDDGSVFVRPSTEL
Procedure, shortened: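 Same cyclooxygenase protocol run on rat renal medulla homogenate: 5 min 30 °C preincubation with glutathione 1 mM and adrenaline 625 μM. Prostaglandin/thromboxane area compared with the no-drug control.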

Rattus norvegicus [5] = test: Hepatic effect assessed by increase in liver weight after 14 days of dosing at 20 mg/kg orally.; format: functional
Procedure, shortened: (§2)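 Type II collagen arthritis rats, eight per group, daily oral dosing as sodium salts in water for 14 days. Liver weight recorded at termination and expressed as percentage change versus normal animals.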

Rattus norvegicus [6] = test: Hepatic effect assessed by increase in catalase levels after 14 days of dosing at 40 mg/kg orally.; format: functional
Procedure, shortened: (§3)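 Type II collagen arthritis rats, eight per group, given oral sodium salts daily for 14 days. At termination liver homogenized in ice-cold 0.25 M sucrose and spun 2000 rpm 10 min. Catalase followed by decline in A240 from H2O2 breakdown, expressed as first-order rate constant K. Result given as % change versus normals.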

Rattus norvegicus [7] = test: Radiographic change was judged in the area of the tarsus region, using an arbitrary scoring system upon termination of the test (14 days dosing of 20 mg/kg)in a model of type II collagen arthritis in the rat.; format: functional; conditions: 336 h; procedure, shortened: as §1
Rattus norvegicus [8] = test: Compound was evaluated in developing adjuvant arthritis model rats for its effect on paw edema.; format: functional; design: concentration or dose not given beside the values
Procedure, shortened: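 Female Allen and Hanbury hooded rats, five per group. Right hind paw injected sc on day 0 with heat-killed M. tuberculosis in paraffin oil (5 mg/mL). Compounds given orally as sodium salts in water. Paw volumes of both hind paws measured days 1–4, 1 h after dosing. Percent inhibition taken from area under the curve of the between-paw volume difference.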

Rattus norvegicus [9] = test: Hepatic effect assessed by increase in catalase levels after 14 days of dosing at 20 mg/kg orally.; format: functional; procedure, shortened: as §3
[10] = […] level determined in rat type II collagen arthritis model after 14 days dosing of 60 mg/kg.; format: functional
Procedure, shortened: (§4)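 Rat type II collagen arthritis, eight rats per group, daily oral dosing as sodium salts in water for 14 days. Plasma haptoglobin determined at termination and compared with normal and arthritic controls by Student's t test.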

Rattus norvegicus [11] = test: Hepatic effect assessed by increase in catalase levels after 14 days of dosing at 60 mg/kg orally.; format: functional; procedure, shortened: as §3
[12] = target: Prostaglandin G/H synthase 1 (Ovis aries) (UniProt P05979); test: Inhibition of prostaglandin synthetase in sheep seminal vesicle
Sequence of Prostaglandin G/H synthase 1 (Ovis aries) (P05979 whole entry, looked up): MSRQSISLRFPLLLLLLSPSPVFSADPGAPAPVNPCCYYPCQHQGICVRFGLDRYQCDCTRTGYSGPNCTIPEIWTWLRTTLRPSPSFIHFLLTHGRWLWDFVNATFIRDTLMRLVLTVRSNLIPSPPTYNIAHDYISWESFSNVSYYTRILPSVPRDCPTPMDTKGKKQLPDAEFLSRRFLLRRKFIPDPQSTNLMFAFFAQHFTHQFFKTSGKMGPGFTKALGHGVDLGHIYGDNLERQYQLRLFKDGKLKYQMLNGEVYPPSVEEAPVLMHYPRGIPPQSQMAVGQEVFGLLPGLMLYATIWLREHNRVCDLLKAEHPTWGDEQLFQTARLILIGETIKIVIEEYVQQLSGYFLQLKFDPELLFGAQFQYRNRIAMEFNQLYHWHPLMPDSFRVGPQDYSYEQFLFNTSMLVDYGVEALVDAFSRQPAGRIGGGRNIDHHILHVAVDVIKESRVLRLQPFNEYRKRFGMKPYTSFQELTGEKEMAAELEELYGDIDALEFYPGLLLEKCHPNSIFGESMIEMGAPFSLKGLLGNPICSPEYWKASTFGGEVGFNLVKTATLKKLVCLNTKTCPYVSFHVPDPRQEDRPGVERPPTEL

Rattus norvegicus [13] = test: Radiographic change was judged in the area of the tarsus region, using an arbitrary scoring system upon termination of the test (14 days dosing of 60 mg/kg)in a model of type II collagen arthritis in the rat.; format: functional; conditions: 336 h; procedure, shortened: as §1
Rattus norvegicus [14] = test: Radiographic change was judged in the area of the tarsus region, using an arbitrary scoring system upon termination of the test (14 days dosing of 100 mg/kg)in a model of type II collagen arthritis in the rat.; format: functional; conditions: 336 h; procedure, shortened: as §1
Rattus norvegicus [15] = test: Plasma level in type II collagen arthritis model after 14 days of dosing at 20 mg/kg.; format: functional, organism-based; design: dose 20 mg/kg
Procedure, shortened: (§5)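 Type II collagen arthritis rats dosed orally for 14 days. Plasma drug level measured by reverse-phase C-18 HPLC with UV detection at 282 nm.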

Rattus norvegicus [16] = species: Rattus norvegicus; test: Percent decrease in serum haptoglobin evaluated in a developing adjuvant arthritis model rats.
Rattus norvegicus [17] = test: Hepatic effect assessed by increase in liver weight after 14 days of dosing at 60 mg/kg orally.; format: functional; procedure, shortened: as §2
Rattus norvegicus [18] = test: Radiographic change was judged in the area of the talus joint, using an arbitrary scoring system upon termination of the test (14 days dosing of 100 mg/kg)in a model of type II collagen arthritis in the rat.; format: functional; conditions: 336 h; procedure, shortened: as §1
Rattus norvegicus [19] = test: Hepatic effect assessed by increase in liver weight after 14 days of dosing at 100 mg/kg orally.; format: functional; procedure, shortened: as §2
[20] = […] level determined in rat type II collagen arthritis model after 14 days dosing of 20 mg/kg.; format: functional; procedure, shortened: as §4
Rattus norvegicus [21] = test: Hepatic effect assessed by increase in catalase levels after 14 days of dosing at 100 mg/kg orally.; format: functional; procedure, shortened: as §3
Rattus norvegicus [22] = test: Radiographic change was judged in the area of the tarsus region, using an arbitrary scoring system upon termination of the test (14 days dosing of 40 mg/kg)in a model of type II collagen arthritis in the rat.; format: functional; conditions: 336 h; procedure, shortened: as §1
Rattus norvegicus [23] = test: Plasma level in type II collagen arthritis model after 14 days of dosing at 40 mg/kg.; format: functional, organism-based; design: dose 40 mg/kg; procedure, shortened: as §5
Homo sapiens = species: Homo sapiens; test: (§6) Inhibition of human PGE-2 production.; format: functional
Procedure, shortened: (§7)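 Human blood mononuclear cells from healthy volunteers stimulated with 2.5 μg/mL phytohaemagglutinin and incubated 24 h with compound (sodium salt). PGE2 measured by RIA.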

Rattus norvegicus [24] = test: Hepatic effect assessed by increase in liver weight after 14 days of dosing at 40 mg/kg orally.; format: functional; procedure, shortened: as §2
Rattus norvegicus [25] = test: Plasma level in type II collagen arthritis model after 14 days of dosing at 60 mg/kg.; format: functional, organism-based; design: dose 60 mg/kg; procedure, shortened: as §5
[26] = […] level determined in rat type II collagen arthritis model after 14 days dosing of 40 mg/kg.; format: functional; procedure, shortened: as §4
Rattus norvegicus [27] = test: Plasma level in type II collagen arthritis model after 14 days of dosing at 100 mg/kg.; format: functional, organism-based; design: dose 100 mg/kg; procedure, shortened: as §5
[28] = […] level determined in rat type II collagen arthritis model after 14 days dosing of 100 mg/kg.; format: functional; procedure, shortened: as §4
Mononuclear cell line = test: as §6; format: functional, cell-based; procedure, shortened: as §7
Rattus norvegicus [29] = test: Radiographic change was judged in the area of the talus joint, using an arbitrary scoring system upon termination of the test (14 days dosing of 1 mg/kg) in a model of type II collagen arthritis in the rat.; format: functional; conditions: 336 h; procedure, shortened: as §1
[30] = Inhibition of prostaglandin synthetase in sheep seminal vesicle; design: species or system Ovis aries
Procedure, shortened: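 Sheep seminal vesicle enzyme (2.5 mg/mL) preincubated 5 min at 30 °C with or without compound (sodium salt, aqueous) plus glutathione 1 mM and adrenaline 625 μM. Integrated prostaglandin/thromboxane peak area compared with the no-drug control.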

Rattus norvegicus [31] = species: Rattus norvegicus; test: Percent decrease in serum haptoglobin evaluated in a developing adjuvant arthritis model rats; No significant effect
Rattus norvegicus [32] = test: Radiographic change was judged in the area of the tarsus region, using an arbitrary scoring system upon termination of the test (14 days dosing of 1 mg/kg) in a model of type II collagen arthritis in the rat.; format: functional; conditions: 336 h; procedure, shortened: as §1

Work on `Cc1nc(-c2ccc(Cl)cc2)oc1COC(C)(C)C(=O)O` [ROMAZARIT] yielded an inhibition in vivo at 60 mg/kg (Rattus norvegicus [1]) of 63%, an inhibition in vivo at 40 mg/kg (Rattus norvegicus [2]) of 40% and a logP [3] of 0.34. The inhibition in vivo at 20 mg/kg (Rattus norvegicus [4]) was 33%, the IC50 (Cyclooxygenase) was greater than 300 µM and the Change (Rattus norvegicus [5]) was -5%. It also gave a Change (Rattus norvegicus [6]) of -34%, an inhibition in vivo at 20 mg/kg (Rattus norvegicus [7]) of 7% and an Inhibition (Rattus norvegicus [8]) of 73%. For the same compound, the Change (Rattus norvegicus [9]) was -51%, the Haptoglobin [10] was 0.32 g/L and the Change (Rattus norvegicus [11]) was -7%. The IC50 [12] was 6500 µM, the inhibition in vivo at 60 mg/kg (Rattus norvegicus [13]) was 46% and the inhibition in vivo at 100 mg/kg (Rattus norvegicus [14]) was 56%. For the same compound, the Plasma level (Rattus norvegicus [15]) was 64 µg/mL, the Decrease (Rattus norvegicus [16]) was 26% and the Change (Rattus norvegicus [17]) was 4%. The inhibition in vivo at 100 mg/kg (Rattus norvegicus [18]) was 82%, the Change (Rattus norvegicus [19]) was 13% and the Haptoglobin [20] was 0.31 g/L. It also gave a Change (Rattus norvegicus [21]) of 19%, an inhibition in vivo at 40 mg/kg (Rattus norvegicus [22]) of 35% and a Plasma level (Rattus norvegicus [23]) of 102 µg/mL. It also gave an IC50 (Homo sapiens) greater than 400 µM, a Change (Rattus norvegicus [24]) of -3% and a Plasma level (Rattus norvegicus [25]) of 172 µg/mL. The Haptoglobin [26] was 0.43 g/L, the Plasma level (Rattus norvegicus [27]) was 267 µg/mL and the Haptoglobin [28] was 0.34 g/L.
Work on `COc1ccc2c(c1)c(CC(=O)O)c(C)n2C(=O)c1ccc(Cl)cc1` [INDOMETHACIN] yielded an IC50 (Mononuclear cell line) of 0.3 µM, an inhibition in vivo at 1 mg/kg (Rattus norvegicus [29]) of 48% and an Inhibition (Rattus norvegicus [8]) of 84%. The IC50 [30] was 1.2 µM, the Decrease (Rattus norvegicus [31]) was “inactive” and the inhibition in vivo at 1 mg/kg (Rattus norvegicus [32]) was 45%.
